This note sets out measurements from ChEMBL document CHEMBL1759906, “Identification of potent, noncovalent fatty acid amide hydrolase (FAAH) inhibitors” (Bioorg Med Chem Lett, 2011).

Structures are written as SMILES.

Data set [1] can be described thus: Drug uptake in rat brain at 0.5 mg/kg, iv after 2 hrs. It counts as ADME, organism-based. On the set-up: dose 0.5 mg/kg, route intravenous. Particulars: read-out: Drug uptake. In outline: (§1)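 Following 0.5 mg/Kg i.v. dosing in rats, total compound concentrations measured in plasma, blood and brain at 0.5 h and 2 h.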
For data set [2], the target named is T1, Fatty-acid amide hydrolase 1 (Homo sapiens, UniProt O00519).
T1 sequence (O00519 whole entry): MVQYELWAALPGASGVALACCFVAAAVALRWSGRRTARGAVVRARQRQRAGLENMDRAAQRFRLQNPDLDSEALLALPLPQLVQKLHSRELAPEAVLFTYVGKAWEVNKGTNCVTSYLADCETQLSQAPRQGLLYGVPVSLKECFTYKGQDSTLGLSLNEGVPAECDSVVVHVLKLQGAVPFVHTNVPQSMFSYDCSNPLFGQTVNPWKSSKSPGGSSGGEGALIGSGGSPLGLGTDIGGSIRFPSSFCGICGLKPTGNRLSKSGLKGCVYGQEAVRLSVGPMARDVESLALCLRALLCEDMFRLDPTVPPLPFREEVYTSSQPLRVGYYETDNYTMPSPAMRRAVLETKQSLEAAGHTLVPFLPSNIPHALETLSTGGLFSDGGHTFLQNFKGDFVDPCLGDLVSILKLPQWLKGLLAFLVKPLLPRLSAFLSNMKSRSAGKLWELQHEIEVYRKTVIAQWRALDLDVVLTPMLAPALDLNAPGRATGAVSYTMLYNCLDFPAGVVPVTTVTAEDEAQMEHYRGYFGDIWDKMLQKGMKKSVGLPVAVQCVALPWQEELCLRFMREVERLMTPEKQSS
As to the kind of experiment: Inhibition of FAAH in human T84 cell assessed as conversion of [3H]AEA to [3H]ethanolamine by scintillation counting.

Data set [3] concerns the target T2, Fatty-acid amide hydrolase 1 (Rattus norvegicus, UniProt P97612).
T2 sequence (P97612 whole entry): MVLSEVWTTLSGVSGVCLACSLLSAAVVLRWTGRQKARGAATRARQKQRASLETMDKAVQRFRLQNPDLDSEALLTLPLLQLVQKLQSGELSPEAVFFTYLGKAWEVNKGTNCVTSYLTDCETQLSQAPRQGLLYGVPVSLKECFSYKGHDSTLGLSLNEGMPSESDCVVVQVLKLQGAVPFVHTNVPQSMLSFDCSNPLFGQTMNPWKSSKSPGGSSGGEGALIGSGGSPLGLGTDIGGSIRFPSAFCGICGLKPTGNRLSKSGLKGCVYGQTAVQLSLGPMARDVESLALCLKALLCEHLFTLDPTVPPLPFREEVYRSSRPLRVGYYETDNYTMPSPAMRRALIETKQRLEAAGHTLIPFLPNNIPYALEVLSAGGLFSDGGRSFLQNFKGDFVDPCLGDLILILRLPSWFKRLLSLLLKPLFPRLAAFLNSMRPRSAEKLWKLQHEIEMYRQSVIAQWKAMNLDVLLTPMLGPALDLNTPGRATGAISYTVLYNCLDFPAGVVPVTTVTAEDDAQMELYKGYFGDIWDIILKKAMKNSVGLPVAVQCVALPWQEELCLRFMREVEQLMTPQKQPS
As to the kind of experiment: Inhibition of rat FAAH assessed as hydrolysis of anandamido-amino-methyl-cumarin.

Data set [4] is described as follows: Bioavailability in rat. The settings on record: in vivo. The format is ADME, organism-based.
In data set [5] the target is T2, Fatty-acid amide hydrolase 1. As to the kind of experiment: Inhibition of FAAH in rat RBL cell assessed as conversion of [3H]AEA to [3H]ethanolamine by scintillation counting. It counts as cell-based.
Data set [6] concerns P-gp. As to the kind of experiment: Permeability efflux ratio in P-gp expressing pig LLC-PK1 cells. The format is ADME, cell-based, Sus scrofa. In outline:
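Measured across LLC-PK1 cell monolayers, following a method from an earlier report.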

Data set [7] in a line: Volume of distribution at steady state in rat at 0.5 mg/kg, iv. It counts as ADME, organism-based. On the set-up: dose 0.5 mg/kg, route intravenous. Particulars: in vivo, read-out: Vdss. In a few lines: (§2)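 Rats dosed 0.5 mg/Kg intravenously; clearance and steady-state volume of distribution derived from plasma exposure; values are means of at least two animals.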
The nature of data set [8]: Plasma concentration in rat at 0.5 mg/kg, iv after 0.5 hrs. The format is ADME, organism-based. On the set-up: dose 0.5 mg/kg, route intravenous. In outline: as §1
Data set [9] can be described thus: Plasma concentration in rat at 0.5 mg/kg, iv after 2 hrs. It counts as ADME, organism-based. On the set-up: dose 0.5 mg/kg, route intravenous. In outline: as §1
The nature of data set [10]: Mean residence time in rat at 2 mg/kg, po. It counts as ADME, organism-based. The settings on record: in vivo. On the set-up: dose 2 mg/kg, route oral.
Data set [11] in a line: Cmax in rat at 2 mg/kg, po. Particulars: in vivo. It counts as ADME, organism-based. On the set-up: dose 2 mg/kg, route oral.
The target of data set [12] is T1, Fatty-acid amide hydrolase 1. Nature of the data set: Inhibition of human FAAH assessed as hydrolysis of anandamido-amino-methyl-cumarin.
The nature of data set [13]: Ratio of drug level in brain to plasma in rat at 0.5 mg/kg, iv. It counts as ADME, organism-based. On the set-up: dose 0.5 mg/kg, route intravenous. In outline: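 Brain/plasma ratio calculated from total plasma and brain exposure after 0.5 mg/Kg i.v. in rat, corrected for fraction unbound in plasma and brain tissue, the latter determined by ultracentrifugation in rat tissues.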

Data set [14] is described as follows: Clearance in rat at 0.5 mg/kg, iv. On the set-up: dose 0.5 mg/kg, route intravenous. It counts as ADME, organism-based. Particulars: in vivo. In a few lines: as §2
Data set [15] is described as follows: Permeability across pig LLC-PK1 cells. The format is ADME, cell-based, Sus scrofa. The settings on record: read-out: permeability.
Data set [16] is described as follows: Drug uptake in rat blood at 0.5 mg/kg, iv after 0.5 hrs. The format is ADME, organism-based. On the set-up: dose 0.5 mg/kg, route intravenous. Particulars: read-out: Drug uptake. In a few lines:
as §1

The nature of data set [17]: Drug uptake in rat blood at 0.5 mg/kg, iv after 2 hrs. On the set-up: dose 0.5 mg/kg, route intravenous. The settings on record: read-out: Drug uptake. It counts as ADME, organism-based. In a few lines:
as §1

Data set [18] is described as follows: Drug uptake in rat brain at 0.5 mg/kg, iv after 0.5 hrs. The format is ADME, organism-based. On the set-up: dose 0.5 mg/kg, route intravenous. The settings on record: read-out: Drug uptake. In a few lines:
as §1

The EC50 is the midpoint of the concentration-response curve. One may read the IC50 as the point on the concentration scale where inhibition reaches its midpoint. As usually defined, the bioavailability is the share of a dose that reaches the circulation, judged against a reference dose that is usually intravenous. Read a high bioavailability as much systemic uptake. In general, efflux ratio refers to the permeability from basolateral to apical divided by that in the opposite direction, in the common usage. By MRT is commonly meant a mean duration of stay, worked out from the concentration-time curve. A word on the Cmax: it is the maximum level reached in the sampled fluid or tissue. In general, Kp refers to the ratio of the level in a tissue or fluid to that in plasma or blood. As usually defined, the clearance is the rate of elimination divided by the concentration. A higher clearance goes with efficient removal. On to `CCn1c(=O)n([C@H]2CCCN(c3cc(-c4ccc(F)cc4)nc(N)n3)C2)c2ncccc21`, for which the results for the concentration at 2 h in data set [1], in [9] and in data set [17] were 130 nM, 700 nM and 210 nM, respectively. The concentration for a half-maximal effect (EC50) in data set [2] stood at 20 nM; in [5], 100 nM. Besides, the values for the IC50 in [3] and in data set [12] were 43 nM and 14 nM, respectively. This molecule registered a bioavailability in [4] of 99%. Besides, the efflux ratio in [6] came to 1.1. The Vd in data set [7] amounted to 0.69 L/kg. Further, the concentration at 0.5 h worked out at 2200 nM in [8], 770 nM in data set [16] and 380 nM in data set [18]. In data set [10], the MRT was 5.2 h. In data set [11], this molecule displayed a Cmax of 3400 nM. The Kp in data set [13] came to 0.41. This molecule gave a clearance in [14] of 4 mL/min/kg. Moreover, the Papp in data set [15] turned out to be 3.5 ×10⁻⁶ cm/s.
